These results are taken from ChEMBL document CHEMBL4622866, “Synthesis, biochemical evaluation, and molecular modeling of organophosphate-coumarin hybrids as potent and selective butyrylcholinesterase inhibitors” (Bioorg Med Chem Lett, 2020).

Activity calls are given as the source filed them. No cut-off for these calls is given here.

For one data set, the target named is Cholinesterase (Equus caballus, UniProt P81908). As to the kind of experiment: Inhibition of equine BChE using butyrylthiocholine as substrate measured after 15 sec by Ellman's method. Summed up:
(§1)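 Ellman assay scaled to 120 μL reactions, with no enzyme–inhibitor pre-incubation. Activity read after 15 s of enzyme exposure. Inhibitor stocks were made in methanol and diluted into buffer; some values were determined in 2% DMSO. IC50 values are reported as mean with standard deviation.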
(In general: Ellman's reagent forms a yellow product with free thiols.)

In data set [1] the target is Cholinesterase (Equus caballus) (UniProt P81908). The data set is described as follows: Binding affinity to equine BChE assessed as observed rate constant.
Data set [2] deals with T1, Acetylcholinesterase (Electrophorus electricus, UniProt O42275). The data set is described as follows: Inhibition of electric eel AChE using acetylthiocholine as substrate measured after 15 sec by Ellman's method. Summed up:
as §1

Data set [3] in a line: Selectivity index, ratio of IC50 for electric eel AChE using acetylthiocholine as substrate measured after 15 sec by Ellman's method to IC50 for equine BChE using butyrylthiocholine as substrate measured after 15 sec by Ellman's method.
The target in data set [4] is Cholinesterase (Equus caballus) (UniProt P81908). As to the kind of experiment: Time dependent inhibition of equine BChE.
Data set [5] deals with T1, Acetylcholinesterase. As to the kind of experiment: Time dependent inhibition of electric eel AChE.
Data set [6] deals with Cholinesterase (Equus caballus) (UniProt P81908). As to the kind of experiment: Inhibition of equine BChE at 34 uM using butyrylthiocholine as substrate measured after 15 sec by Ellman's method relative to control. Summed up: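 Single-concentration Ellman screen (120 μL scale) at 34 μM inhibitor with 2% MeOH (v/v) vehicle. Activity read after 15 s of enzyme exposure, in triplicate, reported as mean. Expressed relative to a vehicle-only control reaction.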

Sequence of Cholinesterase (P81908 whole entry): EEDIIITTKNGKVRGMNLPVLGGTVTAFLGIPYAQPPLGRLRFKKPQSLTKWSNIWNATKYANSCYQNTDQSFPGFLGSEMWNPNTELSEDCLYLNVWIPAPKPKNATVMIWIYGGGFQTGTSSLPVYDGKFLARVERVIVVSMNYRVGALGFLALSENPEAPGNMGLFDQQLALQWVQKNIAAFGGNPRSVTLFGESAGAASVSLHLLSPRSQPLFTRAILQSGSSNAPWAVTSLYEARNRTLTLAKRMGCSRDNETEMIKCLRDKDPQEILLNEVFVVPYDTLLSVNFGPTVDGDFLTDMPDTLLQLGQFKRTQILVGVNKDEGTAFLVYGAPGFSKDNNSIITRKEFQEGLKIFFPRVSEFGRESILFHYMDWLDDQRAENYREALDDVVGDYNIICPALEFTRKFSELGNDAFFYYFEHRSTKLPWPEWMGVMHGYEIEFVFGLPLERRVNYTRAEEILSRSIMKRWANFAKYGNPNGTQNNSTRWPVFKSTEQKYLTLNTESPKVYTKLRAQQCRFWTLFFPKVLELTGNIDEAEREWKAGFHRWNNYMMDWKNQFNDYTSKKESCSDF
Sequence of Cholinesterase (Equus caballus) (P81908 whole entry): as above
T1 sequence (O42275 whole entry): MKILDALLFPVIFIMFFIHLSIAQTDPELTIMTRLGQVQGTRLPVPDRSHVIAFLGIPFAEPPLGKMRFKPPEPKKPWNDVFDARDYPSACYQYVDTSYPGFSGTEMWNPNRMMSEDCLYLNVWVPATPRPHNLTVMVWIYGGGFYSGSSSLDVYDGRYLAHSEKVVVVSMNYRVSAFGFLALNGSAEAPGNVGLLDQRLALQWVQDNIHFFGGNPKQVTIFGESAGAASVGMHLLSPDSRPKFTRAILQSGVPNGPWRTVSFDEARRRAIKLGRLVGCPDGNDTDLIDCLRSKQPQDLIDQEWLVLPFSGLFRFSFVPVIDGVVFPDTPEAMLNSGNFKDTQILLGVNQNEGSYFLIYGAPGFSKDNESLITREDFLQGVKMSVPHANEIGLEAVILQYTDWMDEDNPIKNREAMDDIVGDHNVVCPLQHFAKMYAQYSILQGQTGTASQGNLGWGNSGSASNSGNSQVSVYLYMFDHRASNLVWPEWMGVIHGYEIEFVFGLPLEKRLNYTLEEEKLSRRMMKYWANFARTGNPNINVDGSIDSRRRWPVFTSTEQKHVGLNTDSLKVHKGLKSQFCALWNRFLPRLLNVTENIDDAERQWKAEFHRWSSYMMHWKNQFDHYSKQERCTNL

`CCS(=O)(=O)Oc1cccc2ccccc12` came in with an IC50 at Cholinesterase of 71.5 µM. `CCOP(=S)(OCC)Oc1c(C(CC(C)=O)c2ccccc2)c(=O)oc2ccccc12` (racemic): at Cholinesterase, the IC50 is greater than 100 µM. In data set [1], the K is 8400 M⁻¹ s⁻¹. In the case of `CCOP(=O)(OCC)Oc1ccc(Cc2cc3ccccc3oc2=O)cc1`, the concentration for half-maximal inhibition (IC50) at Cholinesterase and against Acetylcholinesterase [2] was 30.2 µM each time. The Ratio IC50 in data set [3] is 3. In data set [4], the inhibition entry is “Active”. `CCCCOP(=O)(OCCCC)Oc1c(C(CC(C)=O)c2ccccc2)c(=O)oc2ccccc12` (racemic) returned an IC50 at Cholinesterase of 1.52 µM. Moreover, the TDI entry in data set [4] was “Active”. For the same compound, the TDI entry at Acetylcholinesterase [5] is “Not Active”. On Cholinesterase, `CCOP(=O)(OCC)Oc1cccc2ccccc12` yielded an IC50 of 54 µM. With `O=c1oc2ccccc2cc1Cc1ccc(O)cc1`, inhibition against Cholinesterase was half-maximal at 51.2 µM (IC50). The same measure, in the same setting: the figure for `O=c1oc2cccc(O)c2cc1Cc1ccccc1` is greater than 700 µM. `CCOP(=O)(OCC)Oc1c(C(CC(C)=O)c2ccccc2)c(=O)oc2ccccc12` (racemic) gave an IC50 against Cholinesterase of 11.2 µM. For the same compound, the TDI result in data set [4] is “Active”. Besides, at Acetylcholinesterase [5], the TDI result is given as “Not Active”. The K in data set [1] turned out to be 142000 M⁻¹ s⁻¹. With `O=c1oc2cccc(O)c2cc1Cc1ccc(O)cc1`, at Cholinesterase, the IC50 is 32 µM. In data set [6], `CC(=O)CC(c1ccccc1)c1c(O)c2ccccc2oc1=O` (stereo unspecified) showed an inhibition of 10%. At Cholinesterase, `CCOP(=O)(OCC)Oc1cccc2oc(=O)c(Cc3ccccc3)cc12` registered an IC50 of 0.363 µM. Still for that read-out and setting: the figure for `CCOP(=S)(OCC)Oc1ccc(Cc2cc3ccccc3oc2=O)cc1` is 53 µM.

By IC50 is commonly meant the point on the concentration scale where inhibition reaches its midpoint. Low readings indicate greater potency in that assay, high ones weaker potency in that assay. In general, inhibition refers to the drop in the measured response relative to a control, in per cent.
